Source: ChEMBL document CHEMBL3120099, “Novel S1P(1) receptor agonists--part 2: from bicyclo[3.1.0]hexane-fused thiophenes to isobutyl substituted thiophenes” (J Med Chem, 2014)
Active and inactive are the calls of the source. No cut-off for these calls is given here.

Assays:
[1] = Plasma concentration in Wistar rat at 10 mg/kg, po after 3 hrs; type: ADME, organism-based; set-up: dose 10 mg/kg, route oral
Rattus norvegicus [2] = assay: Lymphopenic activity in Wistar rat assessed as reduction in blood lymphocyte count at 10 mg/kg, po after 3 hrs; type: functional; set-up: scale not given: the % may be the effect or the level left
Method in brief: (§1)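 Normotensive male Wistar rats given 1–10 mg/kg by gavage in 5% DMSO/7.5% succinylated gelatin. Blood taken before and 3, 6 and 24 h after dosing, with later times for some compounds. Lymphocytes counted by hematology analyzer. % LC change calculated per animal relative to the predose value (=100%). Mean ± SEM.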

Rattus norvegicus [3] = assay: Lymphopenic activity in po dosed Wistar rat assessed as reduction in blood lymphocyte count; type: functional, organism-based; method in brief: as §1
[4] = Plasma concentration in Wistar rat at 10 mg/kg, po after 24 hrs; type: ADME, organism-based; set-up: dose 10 mg/kg, route oral
Rattus norvegicus [5] = assay: Lymphopenic activity in Wistar rat assessed as reduction in blood lymphocyte count at 10 mg/kg, po after 6 hrs; type: functional; set-up: scale not given: the % may be the effect or the level left; method in brief: as §1
Rattus norvegicus [6] = assay: Lymphopenic activity in Wistar rat assessed as reduction in blood lymphocyte count at 10 mg/kg, po after 72 hrs; type: functional; set-up: scale not given: the % may be the effect or the level left; method in brief: as §1
[7] = biological target: Sphingosine 1-phosphate receptor 1 (Homo sapiens, UniProt P21453); assay: Agonist activity at human recombinant S1P1 receptor expressed in CHO cells assessed as membrane-bound 35S-GTPgammaS incubated 30 mins prior to substrate addition measured after 1 hr by topcount scintillation counting analysis; type: functional, cell-based
Sequence of Sphingosine 1-phosphate receptor 1 (P21453 whole entry): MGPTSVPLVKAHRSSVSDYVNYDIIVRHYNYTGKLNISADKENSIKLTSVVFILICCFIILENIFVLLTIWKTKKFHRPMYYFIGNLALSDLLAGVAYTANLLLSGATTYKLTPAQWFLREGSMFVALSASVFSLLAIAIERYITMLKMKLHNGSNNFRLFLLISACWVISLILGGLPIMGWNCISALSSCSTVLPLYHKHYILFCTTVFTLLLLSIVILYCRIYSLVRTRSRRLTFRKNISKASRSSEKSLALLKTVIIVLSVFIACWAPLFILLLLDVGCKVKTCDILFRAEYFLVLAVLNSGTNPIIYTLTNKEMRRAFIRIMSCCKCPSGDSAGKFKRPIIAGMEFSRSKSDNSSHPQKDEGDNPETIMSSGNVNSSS

[8] = Plasma concentration in Wistar rat at 10 mg/kg, po after 6 hrs; type: ADME, organism-based; set-up: dose 10 mg/kg, route oral
Rattus norvegicus [9] = assay: Lymphopenic activity in Wistar rat assessed as reduction in blood lymphocyte count at 10 mg/kg, po after 24 hrs; type: functional; method in brief: as §1
[10] = biological target: Sphingosine 1-phosphate receptor 3 (Homo sapiens, UniProt Q99500); assay: Agonist activity at human recombinant S1P3 receptor expressed in CHO cells assessed as membrane-bound 35S-GTPgammaS incubated 30 mins prior to substrate addition measured after 1 hr by topcount scintillation counting analysis; type: functional, cell-based
Sequence of Sphingosine 1-phosphate receptor 3 (Q99500 whole entry): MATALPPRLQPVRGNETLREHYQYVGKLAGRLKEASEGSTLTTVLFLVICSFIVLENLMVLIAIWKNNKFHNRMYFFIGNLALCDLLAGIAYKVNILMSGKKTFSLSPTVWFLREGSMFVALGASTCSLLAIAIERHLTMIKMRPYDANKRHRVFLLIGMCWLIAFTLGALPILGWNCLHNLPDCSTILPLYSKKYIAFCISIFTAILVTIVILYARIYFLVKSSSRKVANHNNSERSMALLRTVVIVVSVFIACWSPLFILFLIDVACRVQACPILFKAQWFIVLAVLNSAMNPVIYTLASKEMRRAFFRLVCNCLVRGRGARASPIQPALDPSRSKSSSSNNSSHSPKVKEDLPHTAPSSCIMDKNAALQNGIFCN

Rattus norvegicus [11] = assay: Lymphopenic activity in Wistar rat assessed as reduction in blood lymphocyte count at 10 mg/kg, po after 144 hrs; type: functional; set-up: scale not given: the % may be the effect or the level left; method in brief: as §1
[12] = AUC (0 to 24 hrs) in Wistar rat at 10 mg/kg, po; type: ADME, organism-based; set-up: time < 24 hr, dose 10 mg/kg, route oral; conditions: plasma
[13] = Tmax in Wistar rat at 10 mg/kg, po; type: ADME, organism-based; set-up: dose 10 mg/kg, route oral; conditions: in vivo
Method in brief: (§2)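 Male Wistar rats (~250 g), 10 mg/kg by gavage as a DMSO solution added to 7.5% succinylated gelatin in water (5% DMSO final). Sublingual blood under light isoflurane predose and at 0.5, 1, 2, 3, 4, 6, 8, 24 h into EDTA. Plasma LC-MS-MS after methanol precipitation. Noncompartmental parameters. Bioavailability referenced to 1 mg/kg iv.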

[14] = Intrinsic clearance in Wistar rat liver microsomes at 1 uM by LC-MS/MS analysis; type: ADME; conditions: read-out: CLH
Method in brief: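 Pooled male Wistar rat liver microsomes at 0.5 mg/mL protein. Compound at 1 µM, 37 °C, DMSO ≤0.1%. Started with NADPH-regenerating system (NADP, glucose 6-phosphate, MgCl2, G6PDH, pH 7.4 phosphate). Quenched with ice-cold methanol at times up to 15 min, then LC-MS-MS.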

[15] = Volume of distribution at steady state in Wistar rat at 1 mg/kg, iv; type: ADME, organism-based; set-up: dose 1 mg/kg, route intravenous; conditions: in vivo, read-out: Vdss
Method in brief: (§3)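 Male Wistar rats (~250 g), jugular vein and carotid artery catheters implanted 2 days before dosing under isoflurane with buprenorphine analgesia. 1 mg/kg given as a 5 min jugular infusion in aqueous mixed micellar vehicle (phospholipids, bile acids). Serial EDTA blood sampling up to 24 h. Plasma analysed by LC-MS-MS after methanol precipitation. Noncompartmental analysis.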

[16] = Oral bioavailability in Wistar rat at 10 mg/kg; type: ADME, organism-based; conditions: in vivo; method in brief: as §2
[17] = Half life in Wistar rat at 1 mg/kg, iv; type: ADME, organism-based; set-up: dose 1 mg/kg, route intravenous; conditions: in vivo; method in brief: as §3
Rattus norvegicus [18] = assay: Clearance in Wistar rat at 1 mg/kg, iv; type: ADME, organism-based; set-up: dose 1 mg/kg, route intravenous; conditions: in vivo; method in brief: as §3
[19] = Cmax in Wistar rat at 10 mg/kg, po; type: ADME, organism-based; set-up: dose 10 mg/kg, route oral; conditions: in vivo; method in brief: as §2
[20] = Intrinsic clearance in Wistar rat hepatocytes assessed per 10^6 cells at 1 uM by LC-MS/MS analysis; type: ADME, cell-based, Hepatocyte; conditions: read-out: CLH
Method in brief: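 Male rat hepatocytes from two-step collagenase perfusion (viability ≥85%), plated at 5.0 × 10^5 viable cells/mL on collagen and preincubated ~3 h at 37 °C, 5% CO2. Compound at 1 µM final. Duplicate wells sampled at 0–24 h with methanol/0.3% SDS. LC-MS-MS (MRM). CLint from initial first-order disappearance rates.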

[21] = Tmax in Wistar rat plasma at 10 mg/kg, po; type: ADME, organism-based; set-up: dose 10 mg/kg, route oral
Method in brief: (§4)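 Male Wistar rats given 10 mg/kg orally in 5% DMSO/succinylated gelatin. At selected times, anesthesia with thiobutobarbital 150 mg/kg ip, laparotomy and thoracic lymph duct catheter. Mesenteric lymph collected for at least 10 min, with a plasma sample at mid-collection. Methanol precipitation, then LC-MS-MS with internal standard.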

[22] = Cmax in Wistar rat plasma at 10 mg/kg, po; type: ADME, organism-based; set-up: dose 10 mg/kg, route oral; method in brief: as §4
[23] = Drug uptake in Wistar rat mesenteric lymph at 10 mg/kg, po after 2.3 hrs; type: ADME, organism-based, Mesenteric lymph node; set-up: dose 10 mg/kg, route oral; conditions: read-out: Drug uptake; method in brief: as §4
[24] = Lipophilicity, log D of the compound at pH 7.4; type: physicochemical; conditions: buffer
[25] = Drug uptake in Wistar rat mesenteric lymph at 10 mg/kg, po after 1 hr; type: ADME, organism-based, Mesenteric lymph node; set-up: dose 10 mg/kg, route oral; conditions: read-out: Drug uptake; method in brief: as §4
[26] = Cmax in Wistar rat mesenteric lymph at 10 mg/kg, po; type: ADME, organism-based, Mesenteric lymph node; set-up: dose 10 mg/kg, route oral; method in brief: as §4
[27] = Plasma concentration in Wistar rat at 10 mg/kg, po after 2.3 hrs; type: ADME, organism-based; set-up: dose 10 mg/kg, route oral; method in brief: as §4
[28] = Tmax in Wistar rat mesenteric lymph at 10 mg/kg, po; type: ADME, organism-based, Mesenteric lymph node; set-up: dose 10 mg/kg, route oral; method in brief: as §4
[29] = Plasma concentration in Wistar rat at 10 mg/kg, po after 1.7 hrs; type: ADME, organism-based; set-up: dose 10 mg/kg, route oral; method in brief: as §4
Plasma = assay: AUC (0 to 24 hrs) in Wistar rat plasma at 10 mg/kg, po; type: ADME, organism-based; set-up: time < 24 hr, dose 10 mg/kg, route oral; conditions: in vivo
[30] = Drug uptake in Wistar rat mesenteric lymph at 10 mg/kg, po after 24.8 hrs; type: ADME, organism-based, Mesenteric lymph node; set-up: dose 10 mg/kg, route oral; conditions: read-out: Drug uptake; method in brief: as §4
[31] = Plasma concentration in Wistar rat at 10 mg/kg, po after 3 days; type: ADME, organism-based; set-up: dose 10 mg/kg, route oral
[32] = Plasma concentration in Wistar rat at 10 mg/kg, po after 6 days; type: ADME, organism-based; set-up: dose 10 mg/kg, route oral
[33] = Plasma concentration in Wistar rat at 10 mg/kg, po after 1 hr; type: ADME, organism-based; set-up: dose 10 mg/kg, route oral; method in brief: as §4
[34] = Drug uptake in Wistar rat mesenteric lymph at 10 mg/kg, po after 6 hrs; type: ADME, organism-based, Mesenteric lymph node; set-up: dose 10 mg/kg, route oral; conditions: read-out: Drug uptake; method in brief: as §4
[35] = AUC (0 to 24 hrs) in Wistar rat mesenteric lymph at 10 mg/kg, po; type: ADME, organism-based, Mesenteric lymph node; set-up: time < 24 hr, dose 10 mg/kg, route oral; conditions: in vivo
[36] = Drug uptake in Wistar rat mesenteric lymph at 10 mg/kg, po after 1.7 hrs; type: ADME, organism-based, Mesenteric lymph node; set-up: dose 10 mg/kg, route oral; conditions: read-out: Drug uptake; method in brief: as §4
[37] = Plasma concentration in Wistar rat at 10 mg/kg, po after 24.8 hrs; type: ADME, organism-based; set-up: dose 10 mg/kg, route oral; method in brief: as §4
[38] = Drug uptake in Wistar rat mesenteric lymph at 10 mg/kg, po after 3 hrs; type: ADME, organism-based, Mesenteric lymph node; set-up: dose 10 mg/kg, route oral; conditions: read-out: Drug uptake; method in brief: as §4

Compound | concentration at 3 h [1] [ng/mL] | Activity (Rattus norvegicus [2]) | concentration at 24 h [4] [ng/mL] | Activity (Rattus norvegicus [5]) | Activity (Rattus norvegicus [6]) | EC50 [7] [nM] | concentration at 6 h [8] [ng/mL] | % change in blood lymphocyte count from predose (Rattus norvegicus [9]) [%] | EC50 [10] [nM] | Activity (Rattus norvegicus [11]) | AUC(0-t) at 24 h [12] [ng·h/mL] | Tmax [13] [h] | Vd [15] [L/kg] | bioavailability [16] [%] | half-life [17] [h] | clearance (Rattus norvegicus [18]) [mL/min/kg] | Cmax [19] [ng/mL] | hepatocyte CLint at 1 µM [20] [µL/min/1e6 cells] | other results
Cc1cc(-c2noc(-c3ccc(CC(C)C)s3)n2)cc(C)c1OCC(O)CNC(=O)CO (racemic) | 1010 | -75% | 23 | -79% | 14% | 0.6 | 680 | -66 | 247 |  |  |  |  |  |  |  |  |  | Activity (Rattus norvegicus [3]): Dose-dependent effect
Cc1cc(-c2noc(-c3sc(C)c4c3CCC(C)(C)C4)n2)cc(C)c1OCC(O)CNC(=O)CO (racemic) |  | -70% |  | -73% | -73% | 1.6 |  | -77 | 15 | -7% |  |  |  |  |  |  |  |  | 
CCc1cc(CCC(=O)c2sc(CC)c3c2CCC(C)(C)C3)cc(C)c1OCC(O)CNC(=O)CO (racemic) | 32 | Active | < 1.5 | Active |  | 0.6 | 10 |  | 141 |  | 276 | 0.5 | 2.8 | 8 | 1.7 | 46 | 141 | 107 | microsomal CLint at 1 µM [14]: > 1250 µL/min/mg
CCc1cc(-c2noc(-c3sc(CC)c4c3CCC(C)(C)C4)n2)cc(C)c1OC[C@@H](O)CNC(=O)CO | 132 |  | 530 |  | Active | 4.6 | 911 |  | 8.9 | Active | 28100 | 6 | 3.5 | > 33 | 21 | 2 | 1450 | 3.1 | Tmax [21]: 6 h; Cmax [22]: 911 ng/mL; concentration at 2.3 h [23]: 4600 ng/mL; logD [24]: 4.3; concentration at 1 h [25]: 5790 ng/mL; Cmax [26]: 8090 ng/mL; concentration at 2.3 h [27]: 123 ng/mL; Tmax [28]: 3 h; concentration at 1.7 h [29]: 58.1 ng/mL; AUC (Plasma): 1660 ng·h/mL; concentration at 24.8 h [30]: 684 ng/mL; concentration at 72 h [31]: 236 ng/mL; concentration at 144 h [32]: 66 ng/mL; concentration at 1 h [33]: 44.4 ng/mL; concentration at 6 h [34]: 4590 ng/mL; AUC [35]: 70500 ng·h/mL; concentration at 1.7 h [36]: 4340 ng/mL; Activity (Rattus norvegicus [9]): Active; concentration at 24.8 h [37]: 680 ng/mL; concentration at 3 h [38]: 8090 ng/mL
